Screening data: PubChem BioAssay, Johns Hopkins Ion Channel Center
RGS4 block: RGS4 inhibitors, primary screen, cell-based, HEK293 M3R inducible RGS4, calcium flux | Fluo-4 calcium flux; stronger effect = higher value; triggered by carbachol at its EC20 | B-score at 10 µM | 0.45% of 310,000 active | AID 463165, 2010;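 active = B-score, a plate-corrected calcium signal, over three deviations above library mean, with baseline fluorescence within five deviations of library mean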;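 also: RGS4 expression induced by doxycycline in cells with stable M3 receptor; B-score is computed from the integrated fluorescence ratio over baseline after carbachol; higher B-score means a larger calcium signal and so more RGS4 inhibition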
Target sequence (P49798 whole entry, looked up): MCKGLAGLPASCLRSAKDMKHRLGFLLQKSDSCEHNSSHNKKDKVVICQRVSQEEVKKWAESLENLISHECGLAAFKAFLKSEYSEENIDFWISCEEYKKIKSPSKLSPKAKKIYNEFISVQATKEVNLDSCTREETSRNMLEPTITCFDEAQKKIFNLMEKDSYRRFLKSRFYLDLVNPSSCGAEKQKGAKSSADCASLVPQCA
RGS4 pot: RGS4 potentiators or activators, primary screen, cell-based, HEK293 M3R inducible RGS4, calcium flux | AID 463111, 2010 | carbachol calcium flux Fluo4; stronger effect = lower value | 0.92% of 310,000 active | B-score at 10 µM;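 active = B-score of the integrated calcium signal more than 4 SD below the library mean, with starting fluorescence not abnormally high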;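 also: negative B-score means reduced calcium response which marks RGS4 activation or potentiation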
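Reagent: ECmax carbachol challenge; Test system: M3R-expressing HEK293 line, RGS4 induced by doxycycline; Schedule: overnight RGS4 induction, 30 min dye load 37 °C, 20 min compound RT; Detection: calcium dye Fluo4 fluorescence; Read-out: Agonist-evoked peak-minus-minimum fluorescence over baseline, integrated ratio, B score.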
MrgX1 ag: agonists of human MrgX1 receptor, primary screen, HEK293 cells, Fluo-4 calcium flux | Mas-related G-protein coupled receptor member X1 (Homo sapiens), Q96LB2 | Fluo-4 calcium fluorescence, agonist mode; stronger effect = higher value | B-score at 10 µM | 0.44% of 310,000 active | AID 588627, 2011;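 active = calcium response B-score plate-corrected fluorescence ratio at least 3 library SD, with starting fluorescence B-score inside 5 SD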
Target sequence (Q96LB2 whole entry, looked up): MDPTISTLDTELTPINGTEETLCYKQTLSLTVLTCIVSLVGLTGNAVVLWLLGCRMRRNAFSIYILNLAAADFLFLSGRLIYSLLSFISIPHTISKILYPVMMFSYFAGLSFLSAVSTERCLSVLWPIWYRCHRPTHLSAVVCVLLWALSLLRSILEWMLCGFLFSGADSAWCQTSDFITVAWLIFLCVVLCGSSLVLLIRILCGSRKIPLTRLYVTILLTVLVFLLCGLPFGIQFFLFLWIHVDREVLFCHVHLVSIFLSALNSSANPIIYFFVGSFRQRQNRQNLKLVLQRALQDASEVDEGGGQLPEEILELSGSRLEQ
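Material: MrgX1-expressing HEK293 cells / Dosing: compound as first of three additions / Incubation: overnight seeding, then 1 h dark dye loading / Signal: Fluo-4 NW calcium fluorescence / Evaluation: B-scored fluorescence response ratio / Benchmarks: positive and negative control wells on each plate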
MrgX1 antagonist: antagonists of human MrgX1 receptor, primary screen, HEK293 cells, Fluo-4 calcium flux | Mas-related G-protein coupled receptor member X1 (Homo sapiens), Q96LB2 | BAM8-22 antagonism; stronger effect = lower value | B-score at 10 µM | 1.3% of 310,000 active | AID 588676, 2011;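 active = calcium-response B-score plate-corrected more than 3 library SD below zero, starting fluorescence within 5 deviations, no agonist response on first addition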;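 also: peak minus trough fluorescence over baseline after final BAM8-22 challenge near maximal dose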
MrgX1 allo act: positive allosteric modulators of MrgX1, primary screen, HEK293 cells, Fluo-4 calcium flux; 0.63% of 310,000 active; B-score at 10 µM; FDSS; stronger effect = higher value;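 active = plate-corrected calcium response at least 3 library SD above typical, normal starting fluorescence, not activating the receptor alone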;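 also: compound read alongside a low EC10 to EC30 dose of BAM8-22 agonist; peak minus trough fluorescence over baseline measured at the second addition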
The depositor's hits bear a star; i = inactive; . = not tested or not shown. The list is not random: actives were taken first. Their share in the collection is about 3.5%.

SMILES	RGS4 block	RGS4 pot	MrgX1 ag	MrgX1 antagonist	MrgX1 allo act
COc1ccc(-n2c(-c3ccc(Br)cc3)c[n+]3c2CCC3)cc1	i	-7.21*	i	i	i
CCn1nnc2cc(C(=O)Nc3cc(S(C)(=O)=O)ccc3Cl)ccc21	i	i	i	i	i
CSc1ccc(CN2CCC(n3nccc3NC(=O)CCCc3ccccc3)CC2)cc1	i	i	i	i	i
CCn1nc(NS(=O)(=O)c2ccccc2[N+](=O)[O-])c2cc3ccc(C)cc3nc21	i	i	i	i	9.19*
O=C(COc1ccc(Cl)cc1)NCCS(=O)(=O)N1CCN(c2ccccc2F)CC1	i	i	i	i	i
CCN1CCN(c2cc(SC(C)C)nc(-c3ccc(OC)cc3)n2)CC1	i	i	.	.	.
N#C/C(=C(/O)CSc1ncn[nH]1)c1nc2ccccc2[nH]1	i	i	i	-6.09*	i
COc1ccc(NS(=O)(=O)c2ccc(O)c(NC(=O)c3ccc(S(=O)(=O)N4CCCCCC4)cc3)c2)cc1	i	-7.76*	i	i	i
NC(=NCc1ccco1)NC(=O)c1ccccc1	i	i	i	i	i
CN1CCCc2cc3c(C(F)(F)F)cc(=O)oc3nc21	i	-7.98*	i	i	i
O=C1/C(=C\c2c(NCCOCCO)nc3ccccn3c2=O)SC(=S)N1Cc1ccco1	i	i	i	-14.9*	i
CC1CC(C)CN(C(=O)CSc2nc(Cc3cccs3)nc3ccccc23)C1 (stereo unspecified)	i	-7.08*	i	i	i
COc1cccc(CNC(=O)C2CCC(CNc3c(N4CCC(C)CC4)c(=O)c3=O)CC2)c1 (stereo unspecified)	i	i	i	i	i
COc1ccc(C23CC4CC(CC(C(=O)O)(C4)C2)C3)c(F)c1	i	i	i	i	i
CCn1nnc2cc(C(=O)NCC(c3ccccc3OC)N(C)C)ccc21 (stereo unspecified)	i	i	i	i	i
Cc1cccc(NS(=O)(=O)c2ccc(NC(=O)CN(c3cc([N+](=O)[O-])ccc3C)S(C)(=O)=O)cc2)c1	6.57*	i	i	i	i
C(#Cc1ccccc1)C[N+]1(CC#Cc2ccccc2)CCCC1	i	-8.05*	i	i	i
CC(C)N(CCCNC(=O)c1ccc(CS(=O)(=O)c2c(Cl)cccc2Cl)o1)Cc1ccccc1	i	-8.59*	i	i	i
Nc1c(C(=O)NCCc2ccc(Cl)cc2)sc2ccc(S(=O)(=O)N3CCCCC3)cc12	8.99*	i	i	i	i
CCN(CC)CCOC(=O)C1c2ccccc2Oc2ccccc21	i	-11*	i	i	i
COc1ccc(N2CCN(S(=O)(=O)CCNC(=O)COc3cccc(OC)c3)CC2)cc1	i	i	i	i	i
O=C(CSc1ccccn1)Nc1ccc(NC(=O)CSc2ccccn2)cc1	i	i	i	i	i
OCCC1CN(CC2CC2)CCN1Cc1ccc(F)c(F)c1 (stereo unspecified)	i	i	i	i	i
COc1cc2nc(SCc3c(C)noc3C)n(CCC3=CCCCC3)c(=O)c2cc1OC	i	-8.22*	i	i	i
O=C1/C(=C/c2ccc(Br)cc2)Oc2cc(O)ccc21	i	i	i	-9.74*	i
SMILES	RGS4 block	RGS4 pot	MrgX1 ag	MrgX1 antagonist	MrgX1 allo act
O=C(CSc1nnc(-c2ccncc2)o1)N1CCc2ccccc2C1	i	i	i	i	i
O=C(Oc1ccc(/C=N/O)cc1)c1ccccc1Cl	i	i	i	i	16.2*
O=C(NNC(=O)c1cc(-c2cccc(Br)c2)nc2ccccc12)c1csc(N2CCOCC2)n1	i	-7.56*	i	i	i
COc1ccc(N=Cc2[nH]c3ccccc3c2O)cc1	i	i	i	i	i
Cc1cc(C)cc(-n2c(C)cc(/C=N/NC(=O)c3ccncc3)c2C)c1	i	i	i	i	i
COc1c(CC=C(C)C)c(O)cc2oc(=O)c3c4ccc(O)cc4oc3c12	i	i	i	-10.7*	i
COc1ccc(S(=O)(=O)CC(=O)c2cc3cccc(C)c3oc2=O)cc1	i	i	41.6*	i	i
COc1ccc(N(C)S(=O)(=O)c2cccc(C(=O)NCC(c3cccs3)N(C)C)c2)cc1 (stereo unspecified)	i	i	i	i	i
CC(=O)c1ccc(OCCCC(=O)Nc2ccc(S(=O)(=O)N3CCOCC3)cc2)cc1	i	i	i	i	i
O=C(/C=C/c1ccc([N+](=O)[O-])cc1)OCC(=O)N1c2ccccc2Sc2ccccc21	i	-8.25*	i	i	i
CCOc1ccc(NCCC(O)c2ccc(F)cc2)cc1 (stereo unspecified)	i	i	i	i	i
COc1ccc(C(=O)/C=C/c2ccc(N3CCCCC3)c([N+](=O)[O-])c2)c(OC)c1	i	i	i	i	13.9*
Cc1noc(C)c1S(=O)(=O)N1CCCC1C(=O)O (stereo unspecified)	i	i	i	i	i
CCCC(=O)N1CCN(c2ccc(NC(=O)c3cc4ccccc4o3)cc2Cl)CC1	i	-8.59*	i	i	i
CN(C)CCNc1nc(-c2ccco2)c2c(c1C#N)CC(C)(C)OC2	i	i	i	i	i
O=S(=O)(c1ccc(Cl)c(Cl)c1)c1snnc1-c1ccccc1	i	-7.3*	.	.	.
CC1(c2ccccc2)CC(C)(C)n2c(O)c(C3=NC(=S)NC3=O)c3cccc1c32 (stereo unspecified)	i	i	i	i	i
O=C(Nc1ccc(NC(=O)c2cc3ccccc3o2)cc1)c1ccc2c(c1)OCCO2	i	i	i	i	i
CC(C)Cc1ccc(CN2CCCC(NC(=O)CCN3CCCO3)C2)cc1 (stereo unspecified)	i	i	i	i	i
O=C1/C(=C\c2ccco2)SC(=S)N1Cc1ccccc1	i	i	i	i	i
Oc1ccc(COCc2ccccc2)c2cccnc12	i	i	i	-5.57*	i
NS(=O)(=O)c1ccc(N/N=C/c2ccccc2Br)cc1	i	i	i	i	6.84*
